Assay results collected from several papers.
Each line is one published result; the experiments were not run side by side.
Organism: Acinetobacter baumannii
Read-out: microbial growth

| SMILES | assay | system | setting | MIC |
| --- | --- | --- | --- | --- |
| C/C(=C\c1ccc(O)cc1)C(=O)Nc1ccc(C(=O)N[C@@H](CC(N)=O)C(=O)Nc2ccc(C(=O)Nc3ccc(C(=O)Nc4ccc(C(=O)O)cc4)c(O)c3OC(C)C)cc2)cc1 | – | DSM30008 | – | 0.25 mg/L |
| NC[C@@H]1O[C@H](O[C@H]2[C@@H](O)[C@H](O[C@@H]3[C@@H](O)[C@H](N)C[C@H](N)[C@H]3O[C@H]3O[C@H](CO)[C@@H](O)[C@H](O)[C@H]3N)O[C@@H]2CO)[C@H](N)[C@@H](O)[C@@H]1O | – | – | – | 2 to 4 mg/L |
| CN(C)[C@@H]1C(O)=C(C(N)=O)C(=O)[C@@]2(O)C(O)=C3C(=O)c4c(cc5ccc(-c6ccccc6)cc5c4O)C[C@H]3C[C@@H]12 | broth dilution | ATCC19606 | – | 32 mg/L |
| C/C(O)=C1\C(=O)C(CC(C)C)N(C(=O)CCCCCc2ccccc2)C1=O (centres unmarked) | – | ATCC19606 | – | > 200 mg/L |
| N=C(N)c1ccc(OCc2ccc(-c3ccccc3)cc2COc2ccc(C(=N)N)cc2)cc1 | broth dilution | ATCC17978 | – | > 200 mg/L |
| NC1CCCCc2c1[nH]c1ccc(Br)cc21 (centres unmarked) | broth dilution | ATCC19606 | – | 16 mg/L |
| CCCCCCC/C=C/C(=O)N1CC(=O)/C(=C(\C)O)C1=O | – | ATCC19606 | – | 100 mg/L |
| CN[C@H](CC(C)C)C(=O)N[C@H]1C(=O)N[C@@H](CC(N)=O)C(=O)N[C@H]2C(=O)N[C@H]3C(=O)N[C@H](C(=O)N[C@H](C(=O)O)c4cc(O)cc(O)c4-c4cc3ccc4O)[C@H](O)c3ccc(c(Cl)c3)Oc3cc2cc(c3O[C@@H]2O[C@H](CO)[C@@H](O)[C@H](O)[C@H]2O[C@H]2C[C@](C)(N)[C@H](O)[C@H](C)O2)Oc2ccc(cc2Cl)[C@H]1O | broth dilution | ATCC19606 | 18 h | > 32 mg/L |
| CN(C)CCCNc1nc(Cl)c2c(c1O)C(=O)C1=C(O)[C@]3(O)C(=O)C(C(N)=O)=C(O)[C@@H](N(C)C)[C@@H]3C[C@@H]1C2.Cl | broth dilution | ATCC19606 | – | > 32 mg/L |
| C/C(O)=C1\C(=O)C(CC(C)C)N(C(=O)C=Cc2ccccc2)C1=O (centres unmarked) | – | ATCC19606 | – | > 200 mg/L |
| CCCNc1nc(F)c2c(c1O)C(=O)C1=C(O)[C@]3(O)C(=O)C(C(N)=O)=C(O)[C@@H](N(C)C)[C@@H]3C[C@@H]1C2.Cl.Cl | broth dilution | ATCC19606 | – | 0.125 mg/L |
| CN(C)c1ccc(O)c2c1C[C@H]1C[C@H]3[C@H](N(C)C)C(O)=C(C(N)=O)C(=O)[C@@]3(O)C(O)=C1C2=O | broth dilution | ATCC19606 | – | ≤ 0.125 mg/L |
| CC1(C)S[C@@H]2[C@H](NC(=O)C(C(=O)O)c3ccccc3)C(=O)N2[C@H]1C(=O)O (some centres unmarked) | broth dilution | – | clinical isolate | > 200 µM |
| CC(C)(O/N=C(\C(=O)N[C@@H]1C(=O)N2C(C(=O)[O-])=C(C[N+]3(CCNC(=O)c4ccc(O)c(O)c4Cl)CCCC3)CS[C@H]12)c1csc(N)n1)C(=O)O | – | DSM30007 | – | 0.2 µM |
| CC[C@H]1OC(=O)[C@H](C)[C@@H](O[C@H]2C[C@@](C)(OC)[C@@H](O)[C@H](C)O2)[C@H](C)[C@@H](O[C@@H]2O[C@H](C)C[C@H](N(C)C)[C@H]2O)[C@](C)(O)C[C@@H](C)C(=O)[C@H](C)[C@@H](O)[C@]1(C)O | – | ATCC19606 | – | 50 mg/L |
| CN(Cc1ccc2cc3c(c(O)c2c1)C(=O)C1=C(O)[C@]2(O)C(=O)C(C(N)=O)=C(O)[C@@H](N(C)C)[C@@H]2C[C@@H]1C3)c1ccccc1 | broth dilution | ATCC19606 | – | 32 mg/L |
| O=C(O)c1ccc(-n2cc(/C=N/Nc3cccc(Br)c3)c(-c3cccc(F)c3)n2)cc1 | – | ATCCBAA1605 | – | 12.5 mg/L |
